Laboratory results: ChEMBL document CHEMBL4396968, “Small-molecule inhibitors of nisin resistance protein NSR from the human pathogen Streptococcus agalactiae” (Bioorg Med Chem, 2019)
Activity calls are given as the source filed them. The calls are words filed in the database; no cut-off is given here. Residues, ends and D or L forms follow the SMILES beside them. *: point of attachment. Boc = CC(C)(C)OC(=O)*; Bn = c1ccc(C*)cc1

Columns and labels:
Streptococcus agalactiae [1] = assay: Inhibition of Streptococcus agalactiae NSR transfected in Lactococcus lactis NZ9000 cells assessed as bacterial growth inhibition at 150 uM incubated for 5 hrs by optical density based assay in presence of 30 nM nisin
How it was run: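 L. lactis NZ9000 carrying the SaNSR plasmid, and an empty-plasmid control strain, grown overnight in GM17 with 5 µg/ml erythromycin and 1 ng/ml nisin. Diluted to OD595 0.1 and preincubated 30 min at 30 °C, then exposed to compound plus 30 nM nisin for 5 h at 30 °C. Specific inhibition is the OD ratio between strains as %; ≥3 independent experiments.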

Streptococcus agalactiae [2] = assay: Inhibition of Streptococcus agalactiae NSR transfected in Lactococcus lactis NZ9000 cells assessed as potentiation of nisin-induced growth inhibition by measuring reduction in nisin IC50 at 300 uM incubated for 5 hrs by optical density based assay relative to nisin alone
How it was run: (§1)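 SaNSR-expressing L. lactis NZ9000 preincubated at OD595 0.1 with fixed compound (120 or 300 µM), mixed with serial nisin dilutions, and read by OD595 after 5 h at 30 °C. Nisin IC50 taken from dose-response curves. Expressed as % ratio of the IC50 with compound to the IC50 of the same strain without it; ≥3 independent experiments.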

Streptococcus agalactiae [3] = assay: Inhibition of Streptococcus agalactiae NSR transfected in Lactococcus lactis NZ9000 cells assessed as potentiation of nisin-induced growth inhibition by measuring reduction in nisin IC50 at 120 uM incubated for 5 hrs by optical density based assay relative to nisin alone; how it was run: as §1
[4] = test system: Streptococcus agalactiae COH1; assay: Binding affinity to N-terminal 8xHis-tagged Streptococcus agalactiae COH1 NSR30 (30 amino acids deletion at N-terminal transmembrane region) expressed in Escherichia coli BL21 (DE3) cells at 18 mM by STD NMR method; conditions: 1.8 mM, in the assay text read “1.8 mM” for “18 mM”
How it was run: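 His-tagged SaNSR30 induced with 1 mM IPTG at OD600 0.8–1.0 and expressed overnight at 18 °C. Purified by metal-affinity chromatography with 150 mM histidine elution, then size exclusion in 25 mM MES pH 6, 150 mM NaCl.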

Lactococcus lactis = assay: Growth inhibition of Lactococcus lactis NZ9000 transfected with Streptococcus agalactiae NSR at 300 uM incubated for 5 hrs in absence of nisin by optical density based assay; type: organism-based; conditions: in vivo

| Compound | inhibition (Streptococcus agalactiae [1]) | other results |
| --- | --- | --- |
| CC(O)C(NC(=O)C(Cc1ccc(OCc2ccccc2)cc1)NC(=O)CNC(=O)OC(C)(C)C)C(N)=O (stereo not drawn) (Boc-Gly-Tyr(Bn)-Thr-NH2; configuration not given here) | 17.5% | – |
| COc1ccccc1-n1cc(C(=O)N2Cc3nc[nH]c3CC2C(=O)O)cn1 (centres undefined) | 10.8% | – |
| N#Cc1ccc(NC(=O)NCCNC(=O)Nc2ccc(C#N)cc2)cc1 | – | inhibition (Streptococcus agalactiae [2]): < 1% |
| CC(CO)(CO)NC(=O)Nc1ccc(Cl)c(Br)c1 | 57.9% | inhibition (Streptococcus agalactiae [3]): 50.5%; Activity [4]: Active; growth inhibition (GI) (Lactococcus lactis): Toxic |
| Cc1cc(C)c(S(=O)(=O)N2CCCC2CNC(=O)C(=O)Nc2ccccc2C#N)c(C)c1 (centres undefined) | < 1% | – |
| CC(CO)NC(=O)Nc1ccc(Cl)cc1 (centres undefined) | – | inhibition (Streptococcus agalactiae [2]): < 1% |
| O=C(CC1NC(=O)c2ccccc2NC1=O)NCc1nc(-c2ccccc2Cl)no1 (centres undefined) | < 1% | – |
| CC(O)(CNC(=O)NCC[S+]([O-])c1ccccc1)c1ccco1 (centres undefined) | 13.4% | – |
| CNC(=O)CNC(=O)c1cccc(S(=O)(=O)NC(C)c2ccccc2)c1 (centres undefined) | 7.92% | – |
| CCCCn1nc(C(=O)N[C@@H](Cc2c[nH]c3ccccc23)C(=O)O)c2ccccc2c1=O | 3.21% | – |
| Cc1[nH]c(SCC(=O)Nc2[nH]c(Cc3ccccc3)c(C)c2C#N)nc1Cc1ccccc1 | 15.3% | – |
| CC(C)NC(=O)Nc1ccc(Cl)cc1 | – | inhibition (Streptococcus agalactiae [2]): < 1% |
| O=C(CNC(=O)c1ccc2c(c1)OCO2)NCCc1c[nH]c2ccccc12 | < 1% | – |
| N#Cc1ccc(NC(=O)NC(CO)c2ccccc2)cc1 (centres undefined) | – | inhibition (Streptococcus agalactiae [3]): 8.1%; inhibition (Streptococcus agalactiae [2]): 13.5% |
| O=C(NCC(O)c1ccc(O)cc1)C(=O)Nc1ccccc1O (centres undefined) | 13.6% | – |
| OC(CNc1ccccc1Cl)COc1ccc(OCC(O)CNc2ccccc2Cl)cc1 (centres undefined) | < 1% | – |
| O=C(CC[C@H]1NC(=O)c2ccccc2NC1=O)NCc1nc2ccccc2[nH]1 | 9.95% | – |
| CCc1cc(=O)[nH]c(-n2nc(C)cc2NC(=O)C(=O)NCCc2ccccc2)n1 | < 1% | – |
| COc1ccc(-c2cc(N3CCCN(C(=O)C4(c5ccc(OC)cc5)CC4)CC3)[nH]n2)cc1 | 20.7% | inhibition (Streptococcus agalactiae [2]): 20.5% |
| CC(CO)(CO)NC(=O)NC1CCCCC1 | – | inhibition (Streptococcus agalactiae [2]): < 1% |
| O=C(NCc1ccccc1)C(=Cc1ccc(O)c(O)c1)C(=O)NCc1ccccc1 | 16.9% | inhibition (Streptococcus agalactiae [2]): 32.2% |
| CC(C)(CO)NC(=O)NCC12CC3CC(CC(C3)C1)C2 | – | inhibition (Streptococcus agalactiae [3]): 4%; inhibition (Streptococcus agalactiae [2]): 8.5% |
| CCC(CC)(CO)NC(=O)Nc1cccc(Oc2ccccc2)c1 | – | inhibition (Streptococcus agalactiae [2]): < 1% |
| Cc1cc(C)nc(NC(Cc2ccccc2)C(=O)NCc2nc3ccccc3[nH]2)n1 (centres undefined) | < 1% | – |
| COc1ccc2[nH]cc(CCNC(=O)CC3C(=O)Nc4c3c(=O)n(C)c(=O)n4C)c2c1 (centres undefined) | 11.3% | – |
| O=C(Nc1ccc(C(F)(F)F)cc1)NC1(CO)CCOCC1 | – | inhibition (Streptococcus agalactiae [3]): < 1%; inhibition (Streptococcus agalactiae [2]): < 1% |
| CC(CO)NC(=O)Nc1ccc(C(F)(F)F)cc1 (centres undefined) | – | inhibition (Streptococcus agalactiae [2]): < 1% |
| CCN(CC)Cc1ccc(CNC(=O)NCc2ccc(Cn3ccnc3)cc2)cc1 | < 1% | – |
| O=C(Nc1ccccc1C(F)(F)F)NC(CO)(CO)C(F)(F)F | – | inhibition (Streptococcus agalactiae [3]): < 1%; inhibition (Streptococcus agalactiae [2]): < 1% |

Further lines, with some results ahead:

| inhibition (Streptococcus agalactiae [1]) | Compound | other results |
| --- | --- | --- |
| 7.58% | CC(=O)Nc1ccc(NC(=O)CSc2nc3ccccc3c(=O)n2-c2ccccc2)cc1 | – |
| 14.2% | Cc1ccc(-n2nc(C)c(NC(=O)Cn3cnc4c3c(=O)n(C)c(=O)n4C)c2C)cc1 | – |
| 14.1% | CCCCc1ccc(NC(=O)CN2C(=O)NC(C)(Cc3ccc(OC)c(OC)c3)C2=O)cc1 (centres undefined) | – |
| 8.21% | CC(C(=O)NC(CO)(CO)CO)c1ccc2c(c1)[nH]c1ccc(Cl)cc12 (centres undefined) | – |
| 19% | O=C(CCn1c(=O)oc2cc(Cl)ccc21)Nc1ccc(N2CCOCC2)nc1 | – |
| 6.03% | CCc1ccc(NC(=O)C(=O)NCC(c2ccc3c(c2)OCO3)N2CCN(C)CC2)cc1 (centres undefined) | – |
| < 1% | COc1ccc(C2(CNC(=O)C(=O)Nc3ccc(Br)cc3)CCOCC2)cc1 | – |
| < 1% | O=C(Cn1cnc2c(oc3ccccc32)c1=O)NCc1ccccc1Cn1ccnc1 | – |
| 4.86% | COc1ccc(C2(CNC(=O)c3cn(C(C)C)c(=O)c4ccccc34)CCOCC2)cc1 | – |
| < 1% | CCn1c(=O)n(CCC(=O)Nc2nc(-c3ccc4c(c3)CCO4)cs2)c2ccccc21 | – |
| < 1% | Cc1cc(C)c2c(C)nn(-c3ccc(NC(=O)CCc4nc5ccccc5c(=O)[nH]4)cc3)c2n1 | inhibition (Streptococcus agalactiae [2]): 1.9% |
| 19.6% | CCCC(=O)Nc1ccc(CNC(=O)NCC(CO)Cc2ccc(C)cc2)cc1 (centres undefined) | – |
| < 1% | Cc1ccc2c(c1)-c1c(cnn1CC(=O)NC(C)c1ccc3c(c1)OCCO3)CO2 (centres undefined) | – |
| 1.38% | CC1CCc2nc(NC(=O)c3ccccc3NC(=O)CSc3nccn3C)sc2C1 (centres undefined) | – |
| < 1% | Cc1cc(C)c2c(=O)n(CC(=O)Nc3ccc(C(C)C)cc3)c(=O)n(Cc3ccco3)c2n1 | – |
